Experimental data published in publication PMC12750372 (Acta Pharmaceutica Sinica. B, 2025).

Key:
[1] = system: CREB-mediated gene transcription; assay: CREB Renilla luciferase; type: cell-based; conditions: read-out: CREB inhibition IC50; inhibition of CREB-mediated gene transcription in HEK 293T cells, CRE-RLuc, 30 min peptide then Fsk 10 μmol/L for 5 h
Summary of the method: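 HEK 293T cells were transfected for 3 h with 2 μg pCRE-RLuc (Renilla luciferase driven by three CRE copies) by lipofection, then replated overnight. Peptides at graded concentrations were added for 30 min before forskolin (10 μmol/L), then incubated 5 h at 37 °C. Lysate Renilla luciferase was normalized to well protein (RLU/μg) and expressed as % CREB activity. IC50 came from nonlinear regression.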

HEK 293T cells [2] = assay: Cell uptake by confocal microscopy of FITC-labeled peptides; type: cell-based; conditions: FITC-labeled peptides at 10 μmol/L, 4 h
Summary of the method: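 HEK 293T cells attached overnight, then received FITC-labeled peptides in DMEM (0.1% DMSO) at final 1, 10 and 20 μmol/L for 4 h at 37 °C, 5% CO2. After three PBS washes, cells were DAPI-stained (10 μg/mL, 10 min), washed, methanol-fixed 5 min and imaged by multiphoton laser scanning microscopy. The αB helix of KID served as control peptide.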

HEK 293T cells [3] = assay: Cell uptake by flow cytometry of FITC-labeled peptides; type: cell-based
Summary of the method: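 Suspended HEK 293T cells (3 × 10^5, DMEM with 10% FBS) were mixed with FITC-labeled peptides in DMEM (0.1% DMSO) at final 1, 10 and 20 μmol/L for 30 min at room temperature in the dark. They were spun at 500×g, washed in staining buffer, resuspended and run on a flow cytometer. Mean fluorescence from two independent experiments was normalized to a reference stapled peptide at 20 μmol/L.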

[4] = system: CREB-mediated transcription; conditions: read-out: IC50 in CREB Renilla luciferase reporter assay; cited from earlier work
KIX/KID interaction = conditions: up to 50 μmol/L; cited from earlier work

Compound | IC50 [1] [µM] | Cell uptake by confocal imaging (HEK 293T cells [2]) | Fold increase of cell uptake compared to linear L3 and stapled S1 (HEK 293T cells [3]) [fold] | IC50 [4] [µM] | Inhibition of the KIX/KID interaction (in words) (KIX/KID interaction)
CC(=O)N[C@@H](Cc1ccc(O)cc1)CN(CC(=O)N[C@@H](CCCCN)CN(CC(=O)N[C@@H](Cc1ccccc1)CN(CC(=O)N[C@H]1CCCCNc2c(F)c(F)c(c(F)c2F)Sc2c(F)c(F)c(c(F)c2F)Sc2c(F)c(F)c(c(F)c2F)NCCCC[C@@H](CN(CC(=O)N[C@@H](C)CN(CC(N)=O)S(C)(=O)=O)S(C)(=O)=O)NC(=O)CN(S(=O)(=O)CC(C)C)C[C@H](CC(C)C)NC(=O)CN(S(=O)(=O)CCN)C1)S(=O)(=O)CC(C)C)S(=O)(=O)CCN)S(C)(=O)=O [Compound S3] | 66 | significant cell uptake | ~4 | – | –
O=C(Nc1ccc(Cl)cc1)c1cc2ccccc2cc1OP(=O)(O)O [KG-501] | – | – | – | 5.4 | no significant inhibition
